The record followed here is PubChem BioAssay.

Activity calls are given as the source filed them.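 How the source made its calls, unless noted: active means viability at or under a set limit in both replicates, limit being median viability minus 3 SD (cut at about 48% in these data, passing the limit was not always enough); inconclusive means at or under the limit in just one replicate; inactive means at or above the limit in both replicates.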

Experiment [1] is described as follows: reducers of endogenous Her2 protein level, primary screen, SKBR3 breast tumor cells, AlphaScreen, ATP viability (AID 461;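 active means Her2 level under about 52% in both replicate screens, with viability over 70% of control, limit read from the data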;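 on Her2 level: lower value means less Her2 protein in the cells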;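 on viability: percent of carrier control wells set as 100% viability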). The conditions noted are these: 18-24 h, measured here: SKBR3 viability, ATP luminescence, at 10 µM. On the technique in general: In Alpha technology, singlet oxygen from a donor bead excites a nearby acceptor bead.
Experiment [2] has as its target Receptor tyrosine-protein kinase erbB-2 (Homo sapiens) (UniProt P04626). The description is as above. The conditions noted are these: 18-24 h, at 10 µM, stronger effect = lower value.
Experiment [3] is described as follows: SK-BR-3 cell growth inhibitors, pilot screen, 24 h, human (AID 572;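 active means viability at or below 10% of carrier control in both of two separate runs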;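 further: compound exposure lasted between 18 and 24 h rather than exactly 24 h; 100% = carrier-treated control wells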). The note with it: SK-BR-3 viability, CellTiter-Glo luminescence, at 10 µM, stronger effect = lower value. For orientation: ATP-based viability assays read luminescence as a measure of living cells.
Experiment [4] can be described thus: HUVEC growth inhibition – cell-based, human, primary screen (AID 575;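 active means viability at or below 30% in both replicate assays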;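 further: 100% = median of untreated cell wells with 0.1% DMSO on each plate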). The conditions noted are these: HUVEC proliferation, CellTiter-Glo luminescence, 72 h; at 10 µM; stronger effect = lower value. The essentials:
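material = primary HUVEC, no more than 12 passages | input = 1250 cells per well | controls = vehicle and MePR control wells | measured by = CTG luminescence | times = 72 h compound incubation | format = collagen-coated 384-well format | read-out = % viability vs DMSO wells | doses = single 10 µM dose, 0.1% DMSO, from 5x medium stock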

Experiment [5] in a line: growth inhibitors of H69AR lung tumor, primary screen, human, duplicate replicates (AID 580).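 Further: 100% = mean luminescence of untreated wells and 0% = no signal.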 The note with it: H69AR lung tumor cells viability, ATP luminescence, 72 h; at 10 µM; stronger effect = lower value.
Experiment [6] in a line: reversal of MRP1-mediated doxorubicin resistance, pilot screen, H69AR cells, doxorubicin co-treatment (AID 601;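 active means viability loss from added drug above about 55%, and viability with drug at most 40%, in both replicates, limit read from the data, passing the limit was not always enough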). The note with it: CellTiter-Glo, 72 h, at 10 µM; for differential viability (reversal): stronger effect = higher value.
Experiment [7] in a line: 384-well plate pilot, post-Golgi transport modulator project, inhibition of yeast transport mutant growth (AID 636; in the data active means inhibition above about 31%). The conditions noted are these: absorbance 615 nm, about 18 h, stronger effect = higher value.
Experiment [8] is described as follows: growth suppression of yeast trafficking mutant, preliminary HTS, modulators of trafficking downstream of Golgi apparatus project, 1536-format plate, OD 615 nm (AID 637; in the data active means inhibition above about 30%). The note with it: yeast transport mutant growth, absorbance 615 nm, 18 h; stronger effect = higher value.
[9] abbreviates: H69AR cells + 2 uM doxorubicin, measured here: viability with 2 uM doxorubicin, stronger effect = lower value.
The mark [10] stands for this setting: H69AR cells, compound alone cytotoxicity.

Chain of Receptor tyrosine-protein kinase erbB-2 (Homo sapiens) (P04626 whole entry, looked up): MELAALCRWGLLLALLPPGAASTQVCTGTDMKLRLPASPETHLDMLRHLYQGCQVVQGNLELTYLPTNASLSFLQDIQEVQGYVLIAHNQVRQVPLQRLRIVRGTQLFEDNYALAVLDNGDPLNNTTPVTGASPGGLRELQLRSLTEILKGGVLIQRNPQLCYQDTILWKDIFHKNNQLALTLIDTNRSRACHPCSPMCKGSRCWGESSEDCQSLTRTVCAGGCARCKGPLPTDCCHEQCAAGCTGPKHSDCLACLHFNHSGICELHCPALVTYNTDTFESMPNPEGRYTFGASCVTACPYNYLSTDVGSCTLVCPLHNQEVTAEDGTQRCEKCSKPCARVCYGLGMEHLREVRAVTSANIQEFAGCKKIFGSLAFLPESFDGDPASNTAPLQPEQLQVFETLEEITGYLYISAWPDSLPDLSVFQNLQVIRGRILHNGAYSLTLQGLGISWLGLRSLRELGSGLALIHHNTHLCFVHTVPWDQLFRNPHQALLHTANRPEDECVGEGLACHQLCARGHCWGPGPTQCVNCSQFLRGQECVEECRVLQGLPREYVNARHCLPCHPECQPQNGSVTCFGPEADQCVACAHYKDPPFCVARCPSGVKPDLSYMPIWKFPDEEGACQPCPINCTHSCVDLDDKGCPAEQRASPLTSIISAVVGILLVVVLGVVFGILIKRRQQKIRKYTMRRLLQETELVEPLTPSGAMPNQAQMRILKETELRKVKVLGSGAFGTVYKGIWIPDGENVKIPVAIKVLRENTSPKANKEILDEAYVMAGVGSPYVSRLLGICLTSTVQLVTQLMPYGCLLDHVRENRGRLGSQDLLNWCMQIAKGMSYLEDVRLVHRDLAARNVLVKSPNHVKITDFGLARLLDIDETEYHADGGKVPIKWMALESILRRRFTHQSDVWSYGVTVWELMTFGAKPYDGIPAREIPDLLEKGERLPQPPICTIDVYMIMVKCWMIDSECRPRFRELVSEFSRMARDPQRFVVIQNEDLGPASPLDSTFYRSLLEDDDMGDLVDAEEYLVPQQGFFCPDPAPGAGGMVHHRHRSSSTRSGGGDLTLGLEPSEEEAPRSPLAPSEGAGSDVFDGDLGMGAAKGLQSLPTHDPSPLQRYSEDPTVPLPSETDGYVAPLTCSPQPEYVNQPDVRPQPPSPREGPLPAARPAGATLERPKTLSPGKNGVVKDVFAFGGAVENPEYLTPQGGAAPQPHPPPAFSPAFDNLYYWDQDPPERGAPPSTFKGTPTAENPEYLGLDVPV

On to `O=C(CCN1C(=O)C2C3C=CC(C3)C2C1=O)NC1CCCc2ccccc21` (stereo not given), for which the viability in experiment [1] was 81%; in experiment [3], 81% (inactive); in experiment [4] it was 76.7% (inactive); in experiment [5] it was 94.2% (inactive); in experiment [6] (setting [9]), 87.7%; in experiment [6] (setting [10]) it was 94.2%. Moreover, the Her2 level in experiment [2] was 90.5% (inactive). Also, in experiment [6] (H69AR cells + 2 uM doxorubicin), the differential viability (reversal) was 6.45% (inactive). In addition, the results for the inhibition in experiment [7] and in experiment [8] were -1.89% (inactive) and 5.57% (inactive), respectively.
For the compound `CCOC(=O)N1CCN(c2c(N3CCN(c4ccccc4OC)CC3)c(=O)c2=O)CC1`, the viability in experiment [1] is 94.5%; in experiment [3], 94.5% (inactive); in experiment [4] it was 109% (inactive); in experiment [5], 84.2% (inactive); in experiment [6] (setting [9]) it was 75.5%; in experiment [6] (setting [10]), 84.2%. Besides, the Her2 level in experiment [2] is 104% (inactive). Further, in experiment [6] (H69AR cells + 2 uM doxorubicin), the differential viability (reversal) was 8.68% (inactive). For the same compound, the values for the inhibition in experiment [7] and in experiment [8] were -4% (inactive) and -7.38% (inactive), respectively.
In the case of `O=C(CN1CCN(Cc2ccc3c(c2)OCO3)CC1)Nc1ccc2c(c1)OCCO2`, the viability is 97% in experiment [1]; 97% (inactive) in experiment [3]; 93.8% (inactive) in experiment [4]; 94.4% (inactive) in experiment [5]; 78% in experiment [6] (setting [9]); 94.4% in experiment [6] (setting [10]). Moreover, in experiment [2], the Her2 level is 89.5% (inactive). Further, in experiment [6] (H69AR cells + 2 uM doxorubicin), the differential viability (reversal) was 16.4% (inactive). Besides, the inhibition in experiment [7] is -2.43% (inactive); in experiment [8] it was -1.27% (inactive).
As for `CC(=O)Nc1ccc(OC(=O)c2cccnc2)cc1`, the viability in experiment [1] was 111%; in experiment [3], 111% (inactive); in experiment [4], 116% (inactive); in experiment [5] it was 99.9% (inactive); in experiment [6] (setting [9]), 84.9%; in experiment [6] (setting [10]), 99.9%. The Her2 level in experiment [2] was 116% (inactive). Besides, the differential viability (reversal) in experiment [6] (H69AR cells + 2 uM doxorubicin) is 15.1% (inactive). The inhibition in experiment [7] was -7.57% (inactive); in experiment [8] it was -3.17% (inactive).
For `O=C(CCC(=O)OCCCC(F)(F)C(F)(F)F)NC1CCCCC1`, the viability is 123% in experiment [1]; 123% (inactive) in experiment [3]; 112% (inactive) in experiment [4]; 95.3% (inactive) in experiment [5]; 91.9% in experiment [6] (setting [9]); 95.3% in experiment [6] (setting [10]). In addition, in experiment [2], the Her2 level is 112% (inactive). Also, the differential viability (reversal) in experiment [6] (H69AR cells + 2 uM doxorubicin) is 3.4% (inactive). For the same compound, the inhibition in experiment [7] is -5.47% (inactive); in experiment [8] it was -3.23% (inactive).
In the case of `CCc1nnc(NC(=O)c2ccc(S(=O)(=O)NC3CCCCC3)cc2)s1`, the viability in experiment [1] was 86.5%; in experiment [3], 86.5% (inactive); in experiment [4], 74% (inactive); in experiment [5], 80.1% (inactive); in experiment [6] (setting [9]), 37.1%; in experiment [6] (setting [10]), 80.1%. In addition, the Her2 level in experiment [2] is 69.5% (inactive). Moreover, the differential viability (reversal) in experiment [6] (H69AR cells + 2 uM doxorubicin) is 43% (inactive). Also, the inhibition in experiment [7] was -5.68% (inactive); in experiment [8] it was -8.33% (inactive).
`O=C(O)CCc1ccc(-c2cccs2)n1CCC(=O)O`: the viability in experiment [1] was 108%; in experiment [3] it was 108% (inactive); in experiment [4], 107% (inactive); in experiment [5] it was 85.8% (inactive); in experiment [6] (setting [9]) it was 84.6%; in experiment [6] (setting [10]), 85.8%. Also, the Her2 level in experiment [2] is 86.5% (inactive). In addition, in experiment [6] (H69AR cells + 2 uM doxorubicin), the differential viability (reversal) is 1.25% (inactive). The inhibition in experiment [7] is -2.24% (inactive); in experiment [8] it was -1.64% (inactive).
Consider `CC(C)(C)n1ncc2c(=O)n(CC(=O)NCc3ccco3)cnc21`, for which the viability is 91.5% in experiment [1]; 91.5% (inactive) in experiment [3]; 111% (inactive) in experiment [4]; 68.5% (inactive) in experiment [5]; 80.8% in experiment [6] (setting [9]); 68.5% in experiment [6] (setting [10]). Further, the Her2 level in experiment [2] was 94% (inactive). Further, the differential viability (reversal) in experiment [6] (H69AR cells + 2 uM doxorubicin) was -12.3% (inactive). The figures for the inhibition in experiment [7] and in experiment [8] were -1.45% (inactive) and -10.5% (inactive), respectively.
For the compound `COC(=O)CCc1c(C)c(C#N)c2nc3ccccc3n2c1N1CCCC1`, the viability in experiment [1] was 100%; in experiment [3], 100% (inactive); in experiment [4], 98.1% (inactive); in experiment [5] it was 73.2% (inactive); in experiment [6] (setting [9]), 27.7%; in experiment [6] (setting [10]), 73.2%. Also, in experiment [2], the Her2 level was 84% (inactive). For the same compound, the differential viability (reversal) in experiment [6] (H69AR cells + 2 uM doxorubicin) was 45.5% (inactive). Besides, the inhibition in experiment [7] was -8.24% (inactive); in experiment [8] it was 8.67% (inactive).
In the case of `CC(C)(C)C(=O)CNS(=O)(=O)c1ccc(S(=O)(=O)NC2CCCC2)cc1`, the viability was 104% in experiment [1]; 104% (inactive) in experiment [3]; 115% (inactive) in experiment [4]; 98.8% (inactive) in experiment [5]; 87.6% in experiment [6] (setting [9]); 98.8% in experiment [6] (setting [10]). Further, the Her2 level in experiment [2] is 92% (inactive). Further, the differential viability (reversal) in experiment [6] (H69AR cells + 2 uM doxorubicin) was 11.2% (inactive). Further, the inhibition in experiment [7] was -3.56% (inactive); in experiment [8] it was 1.9% (inactive).
As for `Cc1ccc2cc(CN(Cc3ccc4c(c3)OCO4)Cc3nnnn3Cc3ccco3)c(=O)[nH]c2c1C`, the viability was 98.5% in experiment [1]; 98.5% (inactive) in experiment [3]; 85.1% (inactive) in experiment [4]; 79.6% (inactive) in experiment [5]; 66.4% in experiment [6] (setting [9]); 79.6% in experiment [6] (setting [10]). In addition, in experiment [2], the Her2 level is 97% (inactive). The differential viability (reversal) in experiment [6] (H69AR cells + 2 uM doxorubicin) was 13.3% (inactive). In addition, the inhibition is -1.33% (inactive) in experiment [7] and -3.17% (inactive) in experiment [8].
On to `COc1ccccc1CNC(=O)N[C@@H](Cc1ccccc1)C(=O)O`, for which the viability in experiment [1] is 102%; in experiment [3] it was 102% (inactive); in experiment [4], 114% (inactive); in experiment [5], 93.2% (inactive); in experiment [6] (setting [9]) it was 81%; in experiment [6] (setting [10]) it was 93.2%. Further, the Her2 level in experiment [2] is 80% (inactive). The differential viability (reversal) in experiment [6] (H69AR cells + 2 uM doxorubicin) was 12.2% (inactive). For the same compound, the inhibition in experiment [7] was -5.81% (inactive); in experiment [8], 10.5% (inactive).
For the compound `CN(C)c1cccc2c(S(=O)(=O)Nc3ccccn3)cccc12`, the viability in experiment [1] is 96.5%; in experiment [3], 96.5% (inactive); in experiment [4] it was 109% (inactive); in experiment [5] it was 101% (inactive); in experiment [6] (setting [9]), 98.7%; in experiment [6] (setting [10]) it was 101%. Also, the Her2 level in experiment [2] was 95.5% (inactive). The differential viability (reversal) in experiment [6] (H69AR cells + 2 uM doxorubicin) is 2.54% (inactive). The inhibition in experiment [7] is -6.8% (inactive); in experiment [8], 1.43% (inactive).
`COc1ccc(Br)cc1S(=O)(=O)N1CC(C)OC(C)C1` (stereo not given): the viability in experiment [1] is 90.5%; in experiment [3] it was 90.5% (inactive); in experiment [4], 95.6% (inactive); in experiment [5], 91.3% (inactive); in experiment [6] (setting [9]) it was 96.2%; in experiment [6] (setting [10]), 91.3%. Moreover, the Her2 level in experiment [2] is 100% (inactive). In addition, the differential viability (reversal) in experiment [6] (H69AR cells + 2 uM doxorubicin) was -4.83% (inactive). Moreover, the inhibition in experiment [7] was 1.73% (inactive); in experiment [8] it was -6.35% (inactive).

The viability is a read-out of living cells in per cent, often relative to untreated cells. Usually inhibition stands for the relative decrease from the control value, in per cent.
